Active and inactive are the calls of the source. The rule behind the calls is not given here.
Key:
Bacillus subtilis = assay: Antibacterial activity against Bacillus Subtilis assessed as bacterial transcription by measuring delocalization of GFP-tagged RpsB from cell poles towards midcell at 1 time MIC incubated for 30 mins by epifluorescence microscopy based analysis; type: functional, organism-based
In short: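 B. subtilis reporter strains expressing GFP fusions, grown overnight on selective LB agar at 37 °C, then overnight in LB with selective antibiotic and xylose, 37 °C, 180 rpm. Cells mounted on 1.2% agarose, imaged by epifluorescence with 100×/1.45 oil objective, FITC (525/50) filter.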

Klebsiella pneumoniae = assay: Antimicrobial activity against Klebsiella pneumoniae ATCC 700603 assessed as reduction in microbial growth measured after 20 hrs by CLSI based broth microdilution method; type: functional
In short: (§1)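 Broth microdilution per CLSI in cation-adjusted Mueller-Hinton broth. Two-fold serial dilutions from 256 to 0.25 μg/mL, inoculum about 5 × 10⁵ CFU/mL. Read after 20 h at 37 °C. MIC is the lowest concentration with no visible growth. Run in duplicate.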

Staphylococcus aureus [1] = assay: Antimicrobial activity against Staphylococcus aureus ATCC 25923 assessed as reduction in microbial growth measured after 20 hrs by CLSI based broth microdilution method; type: functional; in short: as §1
Enterobacter cloacae = assay: Antimicrobial activity against Enterobacter cloacae ATCC 13047 assessed as reduction in microbial growth measured after 20 hrs by CLSI based broth microdilution method; type: functional; in short: as §1
Enterococcus faecalis = assay: Antimicrobial activity against Enterococcus faecalis ATCC 19433 assessed as reduction in microbial growth measured after 20 hrs by CLSI based broth microdilution method; type: functional; in short: as §1
Pseudomonas aeruginosa = assay: Antimicrobial activity against Pseudomonas aeruginosa ATCC 27853 assessed as reduction in microbial growth measured after 20 hrs by CLSI based broth microdilution method; type: functional; in short: as §1
Streptococcus pneumoniae = assay: Antimicrobial activity against Streptococcus pneumoniae ATCC 49619 assessed as reduction in microbial growth measured after 20 hrs by CLSI based broth microdilution method; type: functional
Escherichia coli = assay: Antimicrobial activity against Escherichia coli ATCC 25922 assessed as reduction in microbial growth measured after 20 hrs by CLSI based broth microdilution method; type: functional; in short: as §1
Staphylococcus aureus [2] = assay: Antimicrobial activity against Staphylococcus aureus ATCC 29213 assessed as reduction in microbial growth measured after 20 hrs by CLSI based broth microdilution method; type: functional; in short: as §1
Acinetobacter baumannii = assay: Antimicrobial activity against Acinetobacter baumannii ATCC 19606 assessed as reduction in microbial growth measured after 20 hrs by CLSI based broth microdilution method; type: functional; in short: as §1

| SMILES | MIC (Klebsiella pneumoniae) [µg/mL] | MIC (Staphylococcus aureus [1]) [µg/mL] | MIC (Enterobacter cloacae) [µg/mL] | MIC (Enterococcus faecalis) [µg/mL] | MIC (Pseudomonas aeruginosa) [µg/mL] | MIC (Streptococcus pneumoniae) [µg/mL] | MIC (Escherichia coli) [µg/mL] | MIC (Staphylococcus aureus [2]) [µg/mL] | MIC (Acinetobacter baumannii) [µg/mL] | Activity (Bacillus subtilis) |
| --- | --- | --- | --- | --- | --- | --- | --- | --- | --- | --- |
| CN(C)[C@@H]1C(O)=C(C(N)=O)C(=O)[C@@]2(O)C(O)=C3C(=O)c4c(O)cccc4[C@@](C)(O)[C@H]3C[C@@H]12 | – | – | – | – | – | – | – | – | – | Active |
| OC(CNCCNc1ccc(C(F)(F)F)cn1)COc1ccc(C(F)(F)F)cc1 (stereo unspecified) | > 256 | 64 | > 256 | 64 | > 256 | 16 | 64 | 32 | 64 | – |
| N#Cc1ccccc1NCCNCC(O)COc1ccc(C(F)(F)F)cc1 (stereo unspecified) | > 256 | 128 | 128 | 128 | > 256 | 64 | 16 | 128 | 128 | – |
| O=[N+]([O-])c1ccc(OCC(O)CNCCNc2ccccc2C(F)(F)F)cc1 (stereo unspecified) | > 256 | 64 | 128 | 128 | > 256 | 64 | 128 | 64 | 128 | – |
| O=[N+]([O-])c1ccc(OCC(O)CNCCNc2ccc(F)cn2)cc1 (stereo unspecified) | > 256 | > 256 | > 256 | > 256 | > 256 | > 256 | > 256 | > 256 | > 256 | – |
| COc1ccc(OCC(O)CNCCNc2nccc(C(F)(F)F)n2)cc1 (stereo unspecified) | > 256 | > 256 | > 256 | > 256 | > 256 | 256 | > 256 | > 256 | > 256 | – |
| O=[N+]([O-])c1ccccc1NCCNCC(O)COc1ccc(C(F)(F)F)cc1 (stereo unspecified) | > 256 | 128 | 128 | 128 | > 256 | 32 | > 256 | 128 | > 256 | – |

Further lines, with some results ahead:

| MIC (Klebsiella pneumoniae) [µg/mL] | MIC (Staphylococcus aureus [1]) [µg/mL] | MIC (Enterobacter cloacae) [µg/mL] | MIC (Enterococcus faecalis) [µg/mL] | MIC (Pseudomonas aeruginosa) [µg/mL] | MIC (Streptococcus pneumoniae) [µg/mL] | MIC (Escherichia coli) [µg/mL] | MIC (Staphylococcus aureus [2]) [µg/mL] | MIC (Acinetobacter baumannii) [µg/mL] | SMILES | Activity (Bacillus subtilis) |
| --- | --- | --- | --- | --- | --- | --- | --- | --- | --- | --- |
| > 256 | 128 | > 256 | 256 | > 256 | 64 | > 256 | 128 | > 256 | O=[N+]([O-])c1ccc(OCC(O)CNCCNc2ncccc2C(F)(F)F)cc1 (stereo unspecified) | – |
| > 256 | > 256 | > 256 | > 256 | > 256 | 128 | > 256 | 128 | > 256 | OC(CNCCNc1ccccc1C(F)(F)F)COCc1ccccc1C(F)(F)F (stereo unspecified) | – |
| > 256 | 32 | 32 | 16 | > 256 | 16 | 32 | 32 | 32 | OC(CNCCNc1ccccc1C(F)(F)F)COc1cccc(C(F)(F)F)c1 (stereo unspecified) | – |
| 256 | 128 | 128 | 128 | > 256 | 64 | 128 | 64 | 128 | O=[N+]([O-])c1ccc(NCCNCC(O)COCc2ccc(C(F)(F)F)cc2)nc1 (stereo unspecified) | – |

— ChEMBL document CHEMBL6071151, “Discovery of Inhibitors Targeting Protein-Protein Interaction between Bacterial RNA Polymerase and NusG as Novel Antimicrobials” (J Med Chem, 2024)
